Measured values reported in ChEMBL document CHEMBL4017544 (J Med Chem, 2017).
Activity calls are given as the source filed them. The rule behind the calls is not given here.

Experiments:
[1] = Drug level in Sprague-Dawley rat heart at 20 mg/kg, ip measured at 90 mins by LC-MS/MS analysis; format: ADME, organism-based; settings: read-out: Drug uptake
Method in brief: (§1)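 Rats given a single ip injection, 20 mg/kg (0.04 mmol) of CDDO-Me or 30 mg/kg (0.04 mmol) of the prodrug; heart, kidney and liver collected over time; parent compound and liberated CDDO-Me measured by LC-MS/MS.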

Mus musculus [2] = experiment: Toxicity in db/db mouse assessed as increase in body weight at 0.65 mg/kg, ip administered thrice per week for 12 consecutive weeks measured every other day (reference value: 15%); format: organism-based; settings: in vivo
Method in brief: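 Male db/db mice (8 weeks old, specific pathogen-free, normal chow and filtered water ad libitum) were randomized and dosed i.p. three times weekly for 12 consecutive weeks; vehicle was 5% Tween-80 in 0.9% saline. Body weight and food and water consumption were recorded every other day.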

[3] = target: Kelch-like ECH-associated protein 1 (Homo sapiens) (UniProt Q14145); experiment: Inhibition of Keap1/Nrf2 (unknown origin) interaction transfected in HEK293 cells assessed as increase in cytosolic NQO1 levels at 200 to 1000 nM after 48 hrs by Western blot analysis; format: cell-based
Method in brief: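 HEK293 cells grown in high-glucose DMEM with 10% FBS were treated in triplicate at 200 or 1000 nM for 48 h. Nuclear and cytosolic Nrf2, HO-1 and cytoplasmic NQO1 were measured by western blot with specific antibodies, with TBP and β-actin among the probed proteins. The nuclear/cytosolic Nrf2 ratio was derived from these blots. Three independent experiments, mean ± SD.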

Mus musculus [4] = experiment: Anti-diabetic nephropathic activity in db/db mouse assessed as reduction in plasma uric acid levels at 0.65 mg/kg, ip administered trice per week for 12 consecutive weeks measured at 11 weeks post dose; format: functional, organism-based
Method in brief: (§2)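 Male db/db mice, 8 weeks old, randomized; ip vehicle (5% Tween-80 in 0.9% saline) or drug three times weekly for 12 weeks, n = 6 per group. After 11 weeks, 24 h urine collected for volume, albumin and creatinine, with UACR calculated; blood then sampled for plasma BUN and uric acid. Mean ± SD, one-way ANOVA with Tukey test.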

Mus musculus [5] = experiment: Renoprotective activity in db/db mouse assessed as reduction in glomerular basement thickening at 1 to 2 mg/kg, ip administered trice per week for 12 consecutive weeks measured at 11 weeks post dose by TEM microscopic analysis; format: functional, organism-based
Method in brief: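 Male db/db mice (8 weeks old) were dosed i.p. three times weekly for 12 weeks in 5% Tween-80/0.9% saline, n = 6. Kidney tissue was fixed in 3% glutaraldehyde, cut into 80 nm ultrathin sections and examined by TEM. GBM thickness was measured at 30 random locations from three sections per kidney and averaged per mouse.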

Mus musculus [6] = experiment: Anti-diabetic nephropathic activity in db/db mouse assessed as reduction in plasma uric acid levels at 1 to 2 mg/kg, ip administered thrice per week for 12 consecutive weeks measured at 11 weeks post dose; format: functional, organism-based; method in brief: as §2
Kidney [7] = experiment: In vivo drug metabolism in Sprague-Dawley rat assessed as CDDO-Me formation in kidney at 30 mg/kg, ip measured at 90 mins by LC-MS/MS analysis; format: ADME, organism-based; settings: 1.5 h; method in brief: as §1
Kidney [8] = experiment: In vivo drug metabolism in Sprague-Dawley rat assessed as CDDO-Me formation in kidney at 30 mg/kg, ip measured at 30 mins by LC-MS/MS analysis; format: ADME, organism-based; settings: 0.5 h; method in brief: as §1

Kelch-like ECH-associated protein 1 (Homo sapiens), sequence (Q14145 whole entry): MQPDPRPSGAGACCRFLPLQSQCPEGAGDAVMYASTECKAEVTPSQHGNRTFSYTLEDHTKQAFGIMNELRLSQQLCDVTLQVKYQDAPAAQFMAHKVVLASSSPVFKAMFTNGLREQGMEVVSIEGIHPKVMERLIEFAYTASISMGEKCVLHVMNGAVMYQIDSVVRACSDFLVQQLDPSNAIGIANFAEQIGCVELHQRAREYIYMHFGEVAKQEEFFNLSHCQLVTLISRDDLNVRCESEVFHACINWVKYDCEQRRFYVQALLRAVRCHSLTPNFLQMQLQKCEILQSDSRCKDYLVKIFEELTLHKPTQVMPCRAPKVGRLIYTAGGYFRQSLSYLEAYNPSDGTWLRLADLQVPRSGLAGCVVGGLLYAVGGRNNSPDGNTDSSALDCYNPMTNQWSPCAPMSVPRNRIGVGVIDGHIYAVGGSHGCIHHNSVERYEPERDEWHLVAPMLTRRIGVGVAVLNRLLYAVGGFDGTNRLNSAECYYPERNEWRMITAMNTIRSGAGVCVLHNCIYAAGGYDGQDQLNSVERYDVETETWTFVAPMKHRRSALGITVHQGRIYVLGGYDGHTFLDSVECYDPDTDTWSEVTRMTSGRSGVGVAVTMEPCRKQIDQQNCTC

Row | Structure (SMILES) | concentration at 1.5 h [1] [ng/g] | Activity (Mus musculus [2]) [%] | inhibition [3] | Activity (Mus musculus [4]) | Activity (Mus musculus [5]) | Activity (Mus musculus [6]) | Drug metabolism (Kidney [7]) [µg/g] | Drug metabolism (Kidney [8]) [µg/g]
1 | COC(=O)[C@]12CCC(C)(C)C[C@H]1[C@H]1C(=O)C=C3[C@@]4(C)C=C(C#N)C(=O)C(C)(C)[C@@H]4CC[C@@]3(C)[C@]1(C)CC2 [BARDOXOLONE METHYL] | 1580 | 11.3 | Active | Active |  |  |  | 
2 | COC(=O)[C@@H](N)CCC(=O)Nc1ccc(COC2=C(C#N)[C@H](O)[C@]3(C)C4=CC(=O)[C@@H]5[C@@H]6CC(C)(C)CC[C@]6(C(=O)OC)CC[C@@]5(C)[C@]4(C)CC[C@H]3C2(C)C)cc1 |  |  |  |  | Active | Active | 0.18 | 0.09
